Test results as given in ChEMBL document CHEMBL4513216, “Probing the Open Global Health Chemical Diversity Library for Multistage-Active Starting Points for Next-Generation Antimalarials” (ACS Infect Dis, 2020).

Test: Toxicity liver stage against HepG2, at 10uM
Assay type: cell-based
Design: test concentration 10 uM, cell line HepG2-A16-CD81EGFP
Details: human, HepG2-A16-CD81EGFP cells; read-out: INHIBITION
Summary of the method: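 Uninfected HepG2-A16-CD81EGFP cells, 3 × 10^3 per well, 1536-well, plated on prespotted compound at 10 μM final, parasite-free screening media added to match infected plates; puromycin 10 μM positive, DMSO 0.5% negative; run in parallel with 48 h PbLuc assay at 37 °C, 5% CO2; viability by CellTiter-Glo luminescence, normalized to controls.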

Row | SMILES | cytotoxicity at 10 µM [%]
1 | CN1CCN(C[C@H]2CN3CC[C@H]2C[C@@H]3CNC(=O)c2ccco2)CC1 | -6.35
2 | COc1ccccc1N1CCN(C(=O)COc2c(C)occc2=O)CC1 | -0.426
3 | COc1ccc2c(c1)c(C(=O)Nc1nnn[nH]1)cn2C(C)C | -57.8
4 | O=C(c1ccccc1F)N1CCN(c2ccc(-n3cccn3)nn2)CC1 | -18.3
5 | O=S(=O)(C1CC1)N1CCC(Cn2cccn2)CC1 | -8.29
6 | Cc1ccccc1C(=O)N1CCN(c2ccc(-n3cncn3)nn2)CC1 | 50.8
7 | O=C(Nc1cnccn1)[C@@H]1C[C@H]2OCC[C@H]2N(c2ncc(F)cn2)C1 | 8.12
8 | CC(C)n1cnc2c1C(C(=O)N1CCCC1)N(S(C)(=O)=O)CC2 (stereo not given) | -5.15
9 | CCC(C)N1CCc2c(C(=O)N(C)Cc3ccccn3)nn(C)c2C1 (stereo not given) | -2.78
10 | CCS(=O)(=O)N1CCn2c(COCC3CCOCC3)cnc2C1C (stereo not given) | 11
11 | CN1CCOCC12CCN(Cc1nccs1)CC2 | 6.46
12 | O=c1cc(CN2CCCC2)nc2n1CCCN(Cc1ccco1)C2 | 4.01
13 | COCCC(=O)N1CC[C@H]2C(=O)N(c3ccsc3)CCO[C@H]2C1 | 10.4
14 | CC(C)C(=O)N1CCCC12CCN(C(=O)c1ccno1)C2 (stereo not given) | 7.49
15 | O=C(NCC1CC1)[C@@H]1C[C@@H]2CCN(Cc3ccccc3)C[C@H]2O1 | 4.21
16 | COCC1COCCC12CCN(C(=O)Cc1ccc(F)cc1)CC2 (stereo not given) | 1.68
17 | Cc1ccc(S(=O)(=O)N2Cc3c(CN(C)C)nn(C)c3C2)cc1 | 2.32
18 | O=C1CCCN1CC1CN(C(=O)C2CCOCC2)Cc2nccn2C1 (stereo not given) | 3.33
19 | C[C@H](NC(=O)OC(C)(C)C)c1nnc(S(=O)(=O)Cc2cccc(F)c2)o1 | -6.91
20 | CN1CCN(c2ncc3c(=O)n(-c4cccc(F)c4)c(=O)[nH]c3n2)CC1 | -8.85
21 | CC(C)NC(=O)C1CN(C(=O)c2ccc(F)cc2)CC12CCOCC2 (stereo not given) | 1.08
22 | CCN(CC)C(=O)c1ccn(COc2ccc(F)cc2)n1 | 7.55

Row | SMILES | cytotoxicity at 10 µM [%]
23 | CC(C)n1cc(S(=O)(=O)N2CCCCC2)cn1 | 2.53
24 | OCCN1CCC(c2csc(Nc3cnccn3)n2)CC1 | -4.26
25 | O=C(C1CCCC1)N1CCCC([C@@H]2C[C@H](C(F)F)n3ncnc3N2)C1 (stereo not given in full) | 4.54
26 | CN(C)C(=O)c1c[nH]nc1-c1ccc(CNC(=O)c2cnccn2)cc1 | -0.56
27 | CNc1ncccc1CN1CCN(C)CC(C(=O)N(C)C)C1 (stereo not given) | 16.1
28 | CNC(=O)c1sc2ccccc2c1C1CCN(c2nc(C)cc(C)n2)C1 (stereo not given) | 4.93
29 | CN(C)c1ccc(CC2CCN(c3cnccn3)C2)nn1 (stereo not given) | 2.97
30 | Cc1c(NC(=O)CN2CCC(Oc3cnccn3)CC2)cnn1C | -4.68
31 | Cc1noc(C)c1C(=O)N1CCCC1(C)C(=O)NC1CCCC1 (stereo not given) | -1.33
32 | CC(C)(C)C(O)CN1CCN(Cc2ccc(C#N)cc2)CC1 (stereo not given) | -8.88
33 | CCC(=O)N1CCN(C(=O)NCc2c(C)cc(C)cc2C)CC1 | 6.12
34 | CCn1nnnc1-c1cccc(NC(=O)CCn2cc(C)cn2)c1 | 1.66
35 | Cc1nc(C(C)NC(=O)NCc2nccn2CC(C)C)cs1 (stereo not given) | -20.7
36 | CN(C)C(=O)Cc1ccccc1NCc1noc(-c2ccccc2)n1 | 6.95
37 | COc1ccc(NC(=O)N(C)Cc2ccco2)cn1 | -11.8
38 | CSCC(C)(O)CNC(=O)c1cccc(Cl)c1Cl (stereo not given) | 0.126
39 | CC(C)Cc1noc(CN2CCN(C(=O)c3cccs3)CC2)n1 | -14.3
40 | Cc1ccc(C(=O)Nc2cnn(CC(=O)NC3CCCC3)c2)c(=O)[nH]1 | -4.09
41 | Cc1ccc(NC(C)C(=O)NCc2cccs2)cc1Cl (stereo not given) | -2.27
42 | FC(F)(F)CN1CCC(CCNc2ncccn2)CC1 | -3.94
43 | CCN(CC(=O)NCc1nc(C2CC2)no1)Cc1ccc(Cl)cc1 | -2.29
44 | Cc1cnn(CCCNC(=O)C2CCCCN2Cc2ccncc2)c1 (stereo not given) | -7.85

Row | SMILES | cytotoxicity at 10 µM [%]
45 | Cc1cnn(CCCNC(=O)C2CCCCN2Cc2cccnc2)c1 (stereo not given) | -8.97
46 | O=C(COCC1CC1)Nc1ccn(Cc2cccc3cccnc23)n1 | 13.9
47 | CC(C)c1ccc(O)c(C(=O)NC2CCN(c3ncccn3)CC2)c1 | 9.81
48 | COc1nc(C)ccc1CNC(=O)NC(C)Cc1c(C)nn(C)c1C (stereo not given) | 8.37
49 | O=C(O)CN1CCC(c2ccccc2)CC1 | 1.73
50 | CCN1CCN(C(=O)C(C)SC)CC1 (stereo not given) | 11.4
51 | CC(C)C(=O)NS(=O)(=O)c1ccc(F)c(C(F)(F)F)c1 | -2.32
52 | CCOc1cc(C(=O)O)cc(-c2ccccc2)c1OC | -9.88
53 | Cc1cc(CN2CCc3nn(C)c(=O)cc3C2)on1 | -8.17
54 | CS(=O)(=O)N1CCc2c(cccc2NC(=O)CC(F)(F)F)C1 | 5.06
55 | Cc1cccc(N2CCC3(CCCN3Cc3cn(C)nc3C)CC2)n1 | -4.78
56 | CCc1nc(CN2CC[C@@](O)(CCOC)[C@H](C)C2)cs1 | 10
57 | CN(Cc1cnc(N)nc1)C(=O)c1coc(COc2cccc(F)c2)n1 | 0.998
58 | CSCCCNc1nccc(-c2cc(C(=O)O)ccn2)n1 | 3.49
59 | COc1ccc2c(=O)n(CC3CCCN(C)C3)ccc2c1OC (stereo not given) | -0.391
60 | CCN(Cc1nc(COC)no1)Cc1cc2ccc(F)cc2[nH]c1=O | 2.03
61 | CCc1nccc(CN2CCCC(CNC(=O)c3ccccn3)C2)n1 (stereo not given) | 4.63
62 | CC(C)c1cc(NCC(O)c2ccncc2)n2nccc2n1 (stereo not given) | -1.8
63 | O=C(c1cccc(-n2cccn2)c1)N1CCCOC(Cn2cccn2)C1 (stereo not given) | -6.58
64 | CCn1c(CC2CCN(S(=O)(=O)N3CCCCC3)CC2)nn(C)c1=O | 1.58
65 | CCN1CCC(CC(=O)N(C)C(C)c2cncs2)CC1 (stereo not given) | 6.05
66 | CSCCC(=O)N[C@H]1CC[C@H](Nc2nccc(-c3ccncc3)n2)C1 | -0.664

Row | SMILES | cytotoxicity at 10 µM [%]
67 | COCCc1noc(Cn2ccc3ccccc3c2=O)n1 | 0.0869
68 | CCc1cc(NCCc2cnccn2)n2nc(C)c(C)c2n1 | 5.18
69 | CN(Cc1n[nH]c2c1CCC2)C(=O)CCc1cc2n(n1)CCCNC2 | -0.861
70 | CCCN(Cc1cccnc1)Cc1ccc(C2CCCCO2)o1 (stereo not given) | 1.97
71 | COc1ccc([C@@H]2CN(C(=O)CCC(F)(F)F)C[C@H]2NC(C)=O)cc1 | 2.12
72 | CC(=O)N1CCN(CC2CCOc3ccccc3C2)CC1 (stereo not given) | 7.68
73 | Cc1ccc2cc(CNCCCN3CCOCC3)c(=O)[nH]c2c1 | -0.336
74 | NC(=O)C1CCCN(C(=O)c2ccn(-c3ccc(F)cc3)n2)C1 (stereo not given) | -3.63
75 | CCN(CCCNCc1c(C)nn(C)c1N(C)C)S(C)(=O)=O | -6.89
76 | CCc1ncc2c(n1)CN(Cc1cccc(OCC(N)=O)c1)CC2 | -7.42
77 | Cn1cc(C2CCCN2C(=O)CCCOc2ccc(F)cc2)cn1 (stereo not given) | -17.8
78 | CCCc1noc(CCC(=O)N2CCCC2c2ccc(OC)cc2)n1 (stereo not given) | -0.403
79 | CC(C)c1ncc2c(n1)CN(CC(=O)Nc1ccc(Cl)cn1)CC2 | -1.4
80 | CC(Cn1cccn1)NC(=O)Cc1csc(C(C)C)n1 (stereo not given) | -8.57
81 | Cc1cc(NC(=O)CN2CCCC2c2noc(C)n2)n(C(C)(C)C)n1 (stereo not given) | 1.53
82 | Cc1cnn(CC2CN(Cc3ccccn3)CCO2)c1 (stereo not given) | -2.84
83 | c1ccc(-n2ncc(CN3CCCC(Cn4cncn4)C3)n2)cc1 (stereo not given) | -6.04
84 | c1ccc(-n2cc(CN3CCCCC3Cn3cncn3)nn2)cc1 (stereo not given) | -14.2
85 | O=C(CCc1c(F)cccc1F)NS(=O)(=O)c1ccc2c(c1)OCCO2 | -4.71
86 | COCc1nc(C(=O)N2CCCC2c2cc(C)on2)cs1 (stereo not given) | -5.83
87 | COc1c(C2CCCN2Cc2cc(C)no2)c(C)nn1C (stereo not given) | -7.25
88 | OC(CN1CCOCC1)c1ccc(OC(F)(F)F)cc1 (stereo not given) | -9.36

Row | SMILES | cytotoxicity at 10 µM [%]
89 | Cc1cc(CN2CCN(C(C)c3nc(C4CC4)no3)CC2)no1 (stereo not given) | 1.35
90 | CCN(Cc1cccc(Cl)c1)Cc1nc2c(cnn2C)c(=O)[nH]1 | 1.01
91 | CNS(=O)(=O)c1ccc(CNC(=O)NCC2CCCO2)cc1 (stereo not given) | 7.12
92 | O=C(O)[C@@H]1CCCN1c1nccc(Nc2ccccc2)n1 | 12.2
93 | CCN(CC)Cc1cn2c(n1)CN(C1CCOC1)CC2 (stereo not given) | 4.12
94 | O=C1CC[C@H]2[C@H](CCN2c2ncc(F)cn2)N1c1cccnc1 | 0.864
95 | COCC(=O)N1CCC2(CC1)COCCN2CCN(C)C | -3.28
96 | Cn1cnc2c1C(C(=O)N1CCCC1)N(CC1CC1)CC2 (stereo not given) | 6.37
97 | COc1c(CNC2CCCOc3ccc(F)cc32)c(C(C)C)nn1C (stereo not given) | -5.83
98 | CC(C)NC(=O)N1CC[C@@H](N(C)C)[C@@H]1Cc1ccccc1 | 9.82
99 | Cc1ccc(CN2CC[C@H]3OCC[C@@]3(C(=O)N3CCCO3)C2)o1 | 8.83
100 | Cc1cccc(CN2CCC3(CC2)CC(Oc2cccnc2)C3)n1 | 12.7
101 | CN1CCN(C(=O)NC2CC2)Cc2cccnc21 | -2.96
102 | CCOC(=O)c1sc2ccsc2c1CN | -1.86
103 | COCCN1CC[C@H](O)[C@@H]1Cc1ccccc1 | -10
104 | Cc1ccc(N2CCC3(CCN(C(=O)c4ccccn4)CC3)CC2)nn1 | 0.255
105 | COCCNC(=O)[C@H]1CC[C@@H]2[C@@H](CCN2c2ncc(F)cn2)O1 | -2.25
106 | COCCNC(=O)[C@@H]1CC[C@@H]2[C@@H](CCN2c2ncc(F)cn2)O1 | -0.554
107 | O=C(C1CC=CC1)N1C[C@@H](OCc2cccnc2)[C@H]2OCCC[C@H]21 | 2.74
108 | CN(C)C(=O)CO[C@H]1CN(Cc2nccs2)[C@@H]2COC[C@H]12 | 5.08
109 | Cc1c(Cl)cccc1S(=O)(=O)N1C[C@H]2CC[C@@H](C1)N(C)C2=O | 3.42
110 | Cc1noc(C)c1CN1C[C@H]2CC[C@@H](C1)N(Cc1cc(F)cc(F)c1)C2 | -11.9
